Assay outcomes: PubChem, The Scripps Research Institute Molecular Screening Center
Most compounds without a hit are left out; they make up all but 1% or so of the library.
PME-1 inh: PME-1 (human) inhibition | recombinant PME-1, FP-Rh probe fluorescence polarization | actives 0.53% (n = 320,000) | inhibition, % at 5.9 µM | Q9Y570;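 active = inhibition above the campaign mean of all compounds plus 3 SD, cut at about 26% in these data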;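 note: competitive labeling of PME-1 active site by serine hydrolase directed probe; inhibitors block probe labeling so polarization falls and inhibition rises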
proCasp3 act: activates human procaspase-3; P42574; recombinant procaspase-3 D3A, Ac-DEVD-pNA absorbance 405 nm; activation, % at 8.5 µM; actives 0.11% (n = 330,000);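 active = activation above the mean of all tested compounds plus 3 SD, cut at about 21% in these data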
Target sequence (P42574 whole entry D9A/D28A/D175A): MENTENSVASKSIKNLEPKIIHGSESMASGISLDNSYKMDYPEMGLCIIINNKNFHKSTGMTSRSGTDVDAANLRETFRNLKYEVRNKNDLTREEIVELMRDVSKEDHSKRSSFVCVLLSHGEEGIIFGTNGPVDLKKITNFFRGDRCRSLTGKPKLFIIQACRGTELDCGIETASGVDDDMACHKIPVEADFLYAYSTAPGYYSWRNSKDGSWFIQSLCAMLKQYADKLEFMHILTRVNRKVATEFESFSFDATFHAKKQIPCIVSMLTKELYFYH
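Assay system – Procaspase-3 D3A mutant · Benchmarks – DMSO low control, extra-enzyme high control · Technique – 405 nm absorbance of p-nitroaniline, reads at 0 and 120 min · Doses – 8.5 µM nominal · Measure – % activation between DMSO and enzyme-spiked controls · Also added – Ac-DEVD-pNA chromogenic peptide substrate · Schedule – 1 h compound preincubation, 2 h substrate hydrolysis at 25 °C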
procasp7 counter: counter-screen: procaspase-7 (human) activation. activation, % at 8.5 µM. actives 0.093% (n = 330,000). P55210. recombinant procaspase-7, Ac-DEVD-pNA absorbance 405 nm; D23A/D198A/D206A triple mutant, cannot self-cleave; scale: DMSO 0, 5 µM enzyme 100;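 active = percent activation above the screen-wide mean plus 3 SD, cut at about 25% in these data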
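buffer or medium = Zinc-free HEPES/NaCl buffer, pH 7.4 | material = Procaspase-7 triple mutant (PC-7 D3A) | input = 2 µM procaspase-7 mutant as dispensed | signal = Epi-absorbance of released pNA at 405 nm, two timepoints | timing = 1 h preincubation, 2 h reaction | replicates = singlicate compound testing | evaluation = % activation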
LYPLA2 counter: counter-screen for PME1 inhibitors: inhibitors of human LYPLA2. O95372. recombinant LYPLA2, FP-Rh probe fluorescence polarization. inhibition, % at 5.9 µM. actives 0.38% (n = 320,000). AID 2177;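 active = inhibition above the screen-wide mean plus 3 SD, limit set per campaign, cut at about 26% in these data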
Target sequence (O95372 whole entry, looked up): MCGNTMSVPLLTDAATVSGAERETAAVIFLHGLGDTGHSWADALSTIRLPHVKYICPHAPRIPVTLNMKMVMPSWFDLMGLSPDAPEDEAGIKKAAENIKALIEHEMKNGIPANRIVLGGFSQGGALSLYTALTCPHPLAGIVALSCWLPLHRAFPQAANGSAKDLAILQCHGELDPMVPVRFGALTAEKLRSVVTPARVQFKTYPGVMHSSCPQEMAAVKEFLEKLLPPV
LYPLA1 inh: blocks human lysophospholipase 1, a PME1 counter-screen. actives 0.16% (n = 320,000). recombinant LYPLA1, FP-Rh probe fluorescence polarization. inhibition, % at 5.9 µM. AID 2174;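 active = inhibition above the mean of all tested compounds plus 3 SD, set per campaign, cut at about 14% in these data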;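 note: inhibitors block serine hydrolase probe labeling of LYPLA1 so polarization falls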
Fam108B counter: counter-screen for RBBP9 inhibitors: inhibitors of mouse Fam108B | recombinant Fam108B, FP-Rh probe fluorescence polarization | inhibition, % at 9.51 µM | actives 0.33% (n = 300,000);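 active = inhibition above the screen mean inhibition plus 3 SD, computed separately per campaign, cut at about 18% in these data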;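 note: inhibitors lower polarization as less probe binds the enzyme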
LYPLA2 conf: counter-screen for PME1 inhibitors: confirmation of human LYPLA2 inhibitors; shares compounds with LYPLA2 counter; recombinant LYPLA2, FP-Rh probe fluorescence polarization; inhibition, % at 5.9 µM; actives 72% (n = 1,100); AID 2232;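 active = mean inhibition across replicates above the hit cutoff set in the primary screen, cut at about 26% in these data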;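 note: blocked labeling of the enzyme by serine hydrolase FP-Rh probe lowers polarization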
LYPLA2 ABPP: LYPLA2 (human) inhibition, late stage results; actives 30% (n = 150); inhibition, % at 20 µM; shares compounds with LYPLA2 counter; AID 652029; rhLYPLA2 in mouse brain proteome, gel ABPP FP-Rh;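 active = inhibition of LYPLA2 enzyme probe labeling above about 50%, limit read from the data; inactive = inhibition below that limit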;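 note: loss of FP-Rh probe labeling of the LYPLA2 gel band measured as band density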
Of the large screens only hits and unclear results are named; the others gave an inactive call (follow-up assays come after a bar, where shown).

O=C1CC(N2CCN(c3cccc(C(F)(F)F)c3)CC2)C(=O)N1c1ccc(F)cc1 (stereo not given)	LYPLA2 counter 55 | LYPLA2 conf 49
CCOC(=O)C(Cc1ccccc1)c1ccnc2ncnn12 (stereo not given)	LYPLA2 counter 34.6 | LYPLA2 conf inactive
C=CCN1C(=O)c2ccc(C(=O)NCCc3ccc(OC)c(OC)c3)cc2C1=O	none
Cc1cc(C)cc(NC(=O)N2CCN(C/C=C/c3ccccc3)CC2)c1	none
COc1cc(N)c(Cl)cc1C(=O)N[C@H]1CCN(CCCOc2ccc(F)cc2)C[C@H]1OC	LYPLA2 counter 27 | LYPLA2 conf 31
CN(C(=O)COC(=O)c1nn(C)c(=O)c2ccccc12)c1c(N)n(Cc2ccccc2)c(=O)[nH]c1=O	none
COc1ccccc1Nc1ncc(C(=O)N2CCN(Cc3ccc(OC)c(OC)c3OC)CC2)c2ccccc12	LYPLA2 counter 45.8 | LYPLA2 conf inactive
N#Cc1ccc(COC(=O)c2cnc3ccccc3n2)cc1	LYPLA2 counter 27 | LYPLA2 conf 27
Clc1ccccc1C1Nc2cccc3cccc(c23)N1	none
O=C(COC(=O)c1ccc(CO)cc1)c1ccc(S(=O)(=O)N2CCCCC2)cc1	none (no result: Fam108B counter)
CC(=O)c1c(C)[nH]c(C(=O)COC(=O)Cc2ccccc2F)c1C	none (no result: PME-1 inh, LYPLA2 counter, LYPLA1 inh, Fam108B counter)
CCCN1CCN(C(=O)c2cc(COc3ccc(F)cc3F)on2)CC1	none
O=[N+]([O-])c1ccc(Sc2ccccn2)nc1	none
CC(OC(=O)c1ccc2c(c1)OCCO2)C(=O)c1ccccc1 (stereo not given)	none
Cc1ccc(C=NNC(=O)C(NC(=O)c2ccccc2)c2n[nH]c(=O)c3ccccc23)cc1 (stereo not given)	none (no result: PME-1 inh, proCasp3 act, procasp7 counter, LYPLA2 counter, LYPLA1 inh, Fam108B counter) | LYPLA2 ABPP inactive
O=C(c1ccc2c(=O)n(Cc3ccccc3Cl)c(=S)[nH]c2c1)N1CCOCC1	none
O=C(c1ccc(CNc2c(N3CCCC3)c(=O)c2=O)cc1)N1CC=C(c2ccccc2)CC1	LYPLA2 counter 47 | LYPLA2 conf 52 | LYPLA2 ABPP inactive
O=C(NCc1cccc(Cl)c1)c1cc(COc2ccc3ncccc3c2)on1	LYPLA2 counter 39 | LYPLA2 conf 36
Cc1ccc(NC(=O)c2ccc(N3CCCC3=O)cc2)cc1S(=O)(=O)N1CCCCC1	none (no result: Fam108B counter)
O=C(C1CCC(=O)N1Cc1ccccc1Cl)N1CCN(c2cccc(Cl)c2)CC1 (stereo not given)	LYPLA2 counter 34 | LYPLA2 conf 32
Cc1cc(C)n(CCNC(=O)c2cc(COc3ccc4ncccc4c3)on2)n1	none
CC(C)CCNC(=O)C(=O)NCC1OCCCN1S(=O)(=O)c1cccs1 (stereo not given)	none
C=CCNc1sc(C(=O)c2ccc(C)cc2)c(N)c1C#N	none
CCCCC1CCC(C(=O)Nc2ccc(N3CCOCC3)cc2N2CCOCC2)CC1 (stereo not given)	none (no result: Fam108B counter)
O=c1cc(-c2ccc(O)cc2)oc2c(-c3c(O)cc(O)c4c(=O)cc(-c5ccc(O)cc5)oc34)c(O)cc(O)c12	none (no result: PME-1 inh, LYPLA2 counter, LYPLA1 inh, Fam108B counter)
O=C(Nc1ccc(Oc2ccccc2)cc1)C1CCN(c2c3c(nc4ncnn24)CCC3)CC1	LYPLA2 counter 28 | LYPLA2 conf inactive
COc1ccc(NC(=S)Nc2cccc([N+](=O)[O-])c2)cc1	none
CC(=O)c1ccc(N2CCN(C(=O)Nc3ccc(C(C)C)cc3)CC2)cc1	LYPLA2 counter 48 | LYPLA2 conf 42
CS(=O)(=O)CCC(C(=O)OCC(=O)c1ccc(Cl)cc1)N1C(=O)c2ccccc2C1=O (stereo not given)	none
NC(=O)CC(NC(=O)c1ccccc1)c1ccc(N2CCN(c3ccc(F)cc3)CC2)c([N+](=O)[O-])c1 (stereo not given)	LYPLA2 counter 27 | LYPLA2 conf 33
O=C1NC(Cc2ccc(O)cc2)c2nc3ccc(Br)cc3c(=O)n2-c2ccc(Cl)cc21 (stereo not given)	none (no result: PME-1 inh, LYPLA2 counter, LYPLA1 inh, Fam108B counter)
CCCC1C(C#N)=C(N)Oc2cc(C)n(C)c(=O)c21 (stereo not given)	none
Cc1ccccc1OCC(=O)OCC(=O)c1ccc(OC(=O)c2ccccc2)cc1	none
Cc1ccccc1NC(=O)Cc1nc(COC(=O)c2ccc(S(C)(=O)=O)c([N+](=O)[O-])c2)cs1	none (no result: Fam108B counter)
NC(=O)c1ccc(Oc2ccc3c(c2)CCC3)c([N+](=O)[O-])c1	LYPLA2 counter 30.3 | LYPLA2 conf 29.4
COc1ccc(CCNC(=O)C2CCN(C(=O)c3ccc(Br)cc3)CC2)cc1OC	none
COc1cc2c(cc1NC(=O)CCC(=O)O)oc1ccccc12	none
O=[N+]([O-])c1ccc(SCc2c(F)cccc2Cl)nc1	LYPLA2 counter 31.2 | LYPLA2 conf 37.7
O=C(N/N=C/c1cccc(Oc2ccc([N+](=O)[O-])cc2[N+](=O)[O-])c1)c1cncc(Br)c1	LYPLA2 counter 45 | LYPLA2 conf 39
COc1ccc(/C=C2\Sc3ccc(C(=O)NCc4cccnc4)cc3N(C)C2=O)cc1OC	LYPLA2 counter 28 | LYPLA2 conf inactive
O=C(NCCS(=O)(=O)N1CCN(c2cccc(Cl)c2)CC1)c1ccc2c(c1)OCO2	LYPLA2 counter 47 | LYPLA2 conf 56 | LYPLA2 ABPP inactive
CCC1(c2ccccc2)NC(=O)N(CC(=O)NCCN2C(=O)S/C(=C\c3cccnc3)C2=O)C1=O (stereo not given)	none
COc1ccccc1C(=O)N1CCN(Cc2ccc3c(c2)OCO3)CC1	none
O=C1CCCN1CCCNc1ncnc2c1cnn2-c1ccc(Cl)cc1	LYPLA2 counter 30 | LYPLA2 conf 29
O=[N+]([O-])c1cccnc1SCc1c(F)cccc1Cl	LYPLA2 counter 32.3 | LYPLA2 conf 37.7
COc1ccc2c(Cn3cnc4cc([N+](=O)[O-])ccc4c3=O)cc(=O)oc2c1	LYPLA2 counter 31 | LYPLA2 conf inactive
O=C(CN1C(=O)NC(c2ccccc2)(c2ccccc2)C1=O)NCc1ccc(F)cc1	none (no result: PME-1 inh, LYPLA2 counter, LYPLA1 inh, Fam108B counter)
Cc1cccc(N2C(=O)CC(N3CCN(c4cccc(C(F)(F)F)c4)CC3)C2=O)c1 (stereo not given)	LYPLA2 counter 46 | LYPLA2 conf 40
CN(C(=O)c1ccc(NC(=O)Cc2ccc(NC(=O)C3CCCN(C(=O)C4CC4)C3)cc2)cc1)C1CC1 (stereo not given)	LYPLA2 counter 60 (no result: Fam108B counter) | LYPLA2 conf 61 | LYPLA2 ABPP inactive
O=C(NCCCN1CCN(c2cccc(Cl)c2)CC1)c1cccc(N2CCCC2=O)c1	LYPLA2 counter 27 | LYPLA2 conf 33
C/C(CC(=O)c1ccccc1)=N\NC(=O)CC#N	none
COc1ccc(C(=O)ON=C2CCN(c3ccc([N+](=O)[O-])cc3)CC2)cc1	LYPLA2 counter 35 | LYPLA2 conf 39
Cc1noc(C)c1S(=O)(=O)Nc1ccc2c(c1)C(=O)N([C@H](C)CO)C[C@H](C)[C@@H](CN(C)S(=O)(=O)c1ccccc1)O2	none (no result: PME-1 inh, LYPLA2 counter, LYPLA1 inh, Fam108B counter)
